Published values collected from several papers.
Read-out: enzyme activity
Action: inhibitor
PARP10: Protein mono-ADP-ribosyltransferase PARP10 (PARP10, Homo sapiens, UniProt Q53GL7)
HDAC1: Histone deacetylase 1 (HDAC1, Homo sapiens, UniProt Q13547)

For `COc1cccc(Cn2nnc3c4ccc(F)cc4c(=O)[nH]c32)c1`, the IC50 was 1660 nM (PARP10).
The IC50 of `Nc1nc2c(ncn2[C@H]2CC[C@@H](COP(=O)(O)OP(=O)(O)OP(=O)(O)O)O2)c(=O)[nH]1` is reported as 550 nM (TERT (Tribolium castaneum, UniProt Q0QHL8); fluorescence).
The IC50 of `COc1ccc(N(Cc2csc(-c3ccc(Br)cc3)n2)C(=O)CCCCCC(=O)NO)cc1` is reported as 1 nM (HDAC1).
`c1ccc2c(-c3cnn4cc(-c5ccc(N6CCNCC6)cc5)cnc34)ccnc2c1` has an IC50 of 89.7 nM (TGF-beta receptor type-2 (TGFBR2, Homo sapiens, UniProt P37173)).
`COc1cccc(Cn2nnc3c4ccccc4c(=O)[nH]c32)c1` has an IC50 of 219 nM (PARP10).
With `COc1ccc(N(Cc2nc(-c3ccc(Cl)cc3)cs2)C(=O)CCCCCC(=O)NO)cc1` the IC50 was 1.7 nM (HDAC1).
`COc1ccc(Nc2ncnc3c2ncn3Cc2ccc(C(=O)NO)cc2)cc1` has an IC50 of 260 nM (HDAC1; fluorescence).
With `O=c1cc(-c2ccccc2)oc2cc(O)c(O)c(O)c12` the IC50 was 6360 nM (Seed linoleate 13S-lipoxygenase-1 (Glycine max, UniProt P08170)).
With `Cc1ccc(S(=O)(=O)[N](Nc2ccc([N+](=O)[O-])cc2[N+](=O)[O-])[Sn]([Cl])[Cl])cc1` the IC50 was 1520 nM (Polyunsaturated fatty acid 5-lipoxygenase (ALOX5, Homo sapiens, UniProt P09917)).
For `CCCCn1c(=O)c2cc(F)ccc2c2nnn(Cc3ccc(C)cc3)c21`, the IC50 was > 10000 nM (PARP10).
With `COc1ccc(N(Cc2nc(-c3ccccc3)cs2)C(=O)CCCCCC(=O)NO)cc1` the IC50 was 1.6 nM (HDAC1).
With `O=C(NO)c1ccc(Cn2cnc3c(Nc4ccc(Cl)cc4)ncnc32)cc1` the IC50 was 166 nM (HDAC1; fluorescence).
The IC50 of `O=c1[nH]c2c(nnn2Cc2ccccc2)c2ccc(F)cc12` is reported as 933 nM (PARP10).
For `COc1ccc(N(Cc2csc(-c3ccccc3Br)n2)C(=O)CCCCCC(=O)NO)cc1`, the IC50 was 1.3 nM (HDAC1).
With `Clc1ccc(Nc2ccncc2)cc1Cl` the IC50 was > 99000 nM (Uracil-DNA glycosylase (UNG, Homo sapiens, UniProt P13051)).
With `O=c1[nH]c2c(nnn2-c2ccc(Br)cc2)c2ccccc12` the IC50 was > 10000 nM (PARP10).
With `O=C(NO)c1ccc(Cn2cnc3c(Nc4cccc([N+](=O)[O-])c4)ncnc32)cc1` the IC50 was 148 nM (HDAC1; fluorescence).
`O=C(CCCCCC(=O)N(Cc1nc(-c2ccccc2)cs1)c1ccc(OCc2ccc(F)cc2)cc1)NO` gave an IC50 of 3.8 nM (HDAC1).
`Cc1ccc(Cn2nnc3c4cc(C)ccc4c(=O)[nH]c32)cc1` gave an IC50 of > 10000 nM (PARP10).
With `CCCOc1ccc(N(Cc2nc(-c3ccccc3)cs2)C(=O)CCCCCC(=O)NO)cc1` the IC50 was 2.2 nM (HDAC1).
`O=C(NO)c1ccc(Cn2cnc3c(Nc4ccc(F)c(Cl)c4)ncnc32)cc1` has an IC50 of 341 nM (HDAC1; fluorescence).
`O=c1[nH]c2c(nnn2Cc2c(F)c(F)c(F)c(F)c2F)c2ccc(F)cc12` gave an IC50 of > 10000 nM (PARP10).
For `COc1ccc(N(Cc2nc(-c3ccc(Br)cc3)cs2)C(=O)CCCCCC(=O)NO)cc1`, the IC50 was 3.6 nM (HDAC1).
`O=c1[nH]c2c(nnn2Cc2ccccc2C(F)(F)F)c2ccccc12` gave an IC50 of > 10000 nM (PARP10).
The IC50 of `O=C1CC[C@H](N2Cc3cc(N4CCN(CC5CCN(c6ccc([C@@H]7c8ccc(O)cc8CC[C@@H]7c7ccccc7)cc6)CC5)CC4)ccc3C2=O)C(=O)N1` is reported as 900 nM (ATP-dependent translocase ABCB1 (ABCB1, Homo sapiens, UniProt P08183)).
